Source: ChEMBL document CHEMBL1122148, “Affinity therapeutics. 1. Selective incorporation of 2-thiouracil derivatives in murine melanomas. Cytostatic activity of 2-thiouracil arotinoids, 2-thiouracil retinoids, arotinoids, and retinoids” (1982)

Legend:
S91 [1] = assay: Growth inhibition of Cloudman S91 Melanoma cells at 1 uM drug concentration; values are per cent of control; details: Mus musculus
S91 [2] = assay: Growth inhibition of Cloudman S91 Melanoma cells at 10 uM drug concentration; values are per cent of control; details: Mus musculus
Mus musculus [3] = assay: Harding Passey melanoma tumor and organ incorporation of radioactivity 48 hr after 2.2 microCi dose injected intramuscularly in mouse eye; assay type: functional
Procedure, shortened: (§1)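 Harding Passey melanoma tissue (strongly melanized) was minced, and the brei was implanted subcutaneously into the right flank of DBA/2 mice. Tumors reached about 6×7 mm by 2 weeks. The ³⁵S-labelled thiouracil was injected intramuscularly into the right thigh, and animals were killed 48 h later. Four samples were taken per tumor and one per organ. Tissue was solubilized at 37 °C for 16 h, bleached, and scintillation-counted. Results are radioactivity per mg wet weight.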

Mus musculus [4] = assay: Cloudman S 91 melanoma tumor and organ incorporation of radioactivity 48 h after 2.2 microCi dose injected intramuscularly in mouse eye; assay type: functional
Procedure, shortened: (§2)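 Cloudman S 91 cells in culture (3×10^6) were implanted subcutaneously into the right flank of DBA/2 mice. After 2 weeks the tumors were about 6×7 mm. The ³⁵S-labelled thiouracil was given intramuscularly into the right thigh, and mice were killed 48 h later. Four samples were taken per tumor and one per organ. Tissue was solubilized at 37 °C for 16 h, bleached, and counted by liquid scintillation. Results are radioactivity per mg wet weight.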

Mus musculus [5] = assay: Cloudman S 91 melanoma tumor and organ incorporation of radioactivity 48 hr after 2.2 microCi dose injected intramuscularly in mouse kidney; assay type: functional
Procedure, shortened: as §2

Mus musculus [6] = assay: Harding Passey melanoma tumor and organ incorporation of radioactivity 48 hr after 2.2 microCi dose injected intramuscularly in mouse kidney; assay type: functional
Procedure, shortened: as §1

Mus musculus [7] = assay: Harding Passey melanoma tumor and organ incorporation of radioactivity 48 hr after 2.2 microCi dose injected intramuscularly in mouse liver; assay type: functional
Procedure, shortened: as §1

Mus musculus [8] = assay: Harding Passey melanoma tumor and organ incorporation of radioactivity 48 hr after 2.2 microCi dose injected intramuscularly in mouse lung; assay type: functional
Procedure, shortened: as §1

Mus musculus [9] = assay: Harding Passey melanoma tumor and organ incorporation of radioactivity 48 hr after 2.2 microCi dose injected intramuscularly in mouse spleen; assay type: functional
Procedure, shortened: as §1

Mus musculus [10] = assay: Cloudman S 91 melanoma tumor and organ incorporation of radioactivity 48 hr after 2.2 microCi dose injected intramuscularly in mouse liver; assay type: functional
Procedure, shortened: as §2

Mus musculus [11] = assay: Cloudman S 91 melanoma tumor and organ incorporation of radioactivity 48 hr after 2.2 microCi dose injected intramuscularly in mouse lung; assay type: functional
Procedure, shortened: as §2

Mus musculus [12] = assay: Cloudman S 91 melanoma tumor and organ incorporation of radioactivity 48 hr after 2.2 microCi dose injected intramuscularly in mouse spleen; assay type: functional
Procedure, shortened: as §2

Mus musculus [13] = assay: Cloudman S 91 melanoma tumor and organ incorporation of radioactivity 48 hr after 2.2 microCi dose injected intramuscularly in mouse tumor; assay type: functional
Procedure, shortened: as §2

Mus musculus [14] = assay: Harding Passey melanoma tumor and organ incorporation of radioactivity 48 hr after 2.2 microCi dose injected intramuscularly in mouse tumor; assay type: functional
Procedure, shortened: as §1

Mus musculus [15] = assay: Cloudman S 91 melanoma tumor and organ incorporation of radioactivity 48 hr after 1.4 microCi dose injected intramuscularly in mouse eye; assay type: functional
Procedure, shortened: as §2

Mus musculus [16] = assay: Cloudman S 91 melanoma tumor and organ incorporation of radioactivity 48 hr after 1.4 microCi dose injected intramuscularly in mouse kidney; assay type: functional
Procedure, shortened: as §2

Mus musculus [17] = assay: Cloudman S 91 melanoma tumor and organ incorporation of radioactivity 48 hr after 1.4 microCi dose injected intramuscularly in mouse liver; assay type: functional
Procedure, shortened: as §2

Mus musculus [18] = assay: Cloudman S 91 melanoma tumor and organ incorporation of radioactivity 48 h after 1.4 microCi dose injected intramuscularly in mouse lung; assay type: functional
Procedure, shortened: as §2

Mus musculus [19] = assay: Cloudman S 91 melanoma tumor and organ incorporation of radioactivity 48 hr after 1.4 microCi dose injected intramuscularly in mouse spleen; assay type: functional
Procedure, shortened: as §2

Mus musculus [20] = assay: Harding Passey melanoma tumor and organ incorporation of radioactivity 48 hr after 1.4 microCi dose injected intramuscularly in mouse tumor; assay type: functional
Procedure, shortened: as §1

Mus musculus [21] = assay: Cloudman S 91 melanoma tumor and organ incorporation of radioactivity 48 hr after 1.4 microCi dose injected intramuscularly in mouse tumor; assay type: functional
Procedure, shortened: as §2

Mus musculus [22] = assay: Harding Passey melanoma tumor and organ incorporation of radioactivity 48 hr after 1.4 microCi dose injected intramuscularly in mouse eye; assay type: functional
Procedure, shortened: as §1

Mus musculus [23] = assay: Harding Passey melanoma tumor and organ incorporation of radioactivity 48 hr after 1.4 microCi dose injected intramuscularly in mouse kidney; assay type: functional
Procedure, shortened: as §1

Mus musculus [24] = assay: Harding Passey melanoma tumor and organ incorporation of radioactivity 48 hr after 1.4 microCi dose injected intramuscularly in mouse liver; assay type: functional
Procedure, shortened: as §1

Mus musculus [25] = assay: Harding Passey melanoma tumor and organ incorporation of radioactivity 48 hr after 1.4 microCi dose injected intramuscularly in mouse lung; assay type: functional
Procedure, shortened: as §1

Mus musculus [26] = assay: Harding Passey melanoma tumor and organ incorporation of radioactivity 48 hr after 1.4 microCi dose injected intramuscularly in mouse spleen; assay type: functional
Procedure, shortened: as §1

Mus musculus [27] = assay: Harding Passey melanoma tumor and organ incorporation of radioactivity 48 hr after 5.1 microCi dose injected intramuscularly in mouse spleen; assay type: functional
Procedure, shortened: as §1

Mus musculus [28] = assay: Harding Passey melanoma tumor and organ incorporation of radioactivity 48 hr after 5.1 microCi dose injected intramuscularly in mouse tumor; assay type: functional
Procedure, shortened: as §1

Mus musculus [29] = assay: Harding Passey melanoma tumor and organ incorporation of radioactivity 48 hr after 5.1 microCi dose injected intramuscularly in mouse kidney; assay type: functional
Procedure, shortened: as §1

Mus musculus [30] = assay: Harding Passey melanoma tumor and organ incorporation of radioactivity 48 hr after 5.1 microCi dose injected intramuscularly in mouse liver; assay type: functional
Procedure, shortened: as §1

Mus musculus [31] = assay: Harding Passey melanoma tumor and organ incorporation of radioactivity 48 hr after 5.1 microCi dose injected intramuscularly in mouse eye; assay type: functional
Procedure, shortened: as §1

Mus musculus [32] = assay: Harding Passey melanoma tumor and organ incorporation of radioactivity 48 hr after 5.1 microCi dose injected intramuscularly in mouse lung; assay type: functional
Procedure, shortened: as §1

SMILES	level, % of control at 1 µM (S91 [1])	level, % of control at 10 µM (S91 [2])	also measured
N#CSCCCCc1cnc(S)nc1O	93%	100%	–
O=Cc1ccc(C(=O)OCCCCc2cnc(S)nc2O)cc1	118%	98%	–
C/C=C/C=C/C(=O)OCCCCc1cnc(S)nc1O	139%	94%	–
OCCCCc1cnc(S)nc1O	81%	82%	Activity (Mus musculus [3]): 2.6 c.p.m. min-1 mg-1; Activity (Mus musculus [4]): 2.7 c.p.m. min-1 mg-1; Activity (Mus musculus [5]): 8 c.p.m. min-1 mg-1; Activity (Mus musculus [6]): 26.1 c.p.m. min-1 mg-1; Activity (Mus musculus [7]): 8.8 c.p.m. min-1 mg-1; Activity (Mus musculus [8]): 4 c.p.m. min-1 mg-1; Activity (Mus musculus [9]): 1.5 c.p.m. min-1 mg-1; Activity (Mus musculus [10]): 6.1 c.p.m. min-1 mg-1; Activity (Mus musculus [11]): 3 c.p.m. min-1 mg-1; Activity (Mus musculus [12]): 1.5 c.p.m. min-1 mg-1; Activity (Mus musculus [13]): 7.6 c.p.m. min-1 mg-1; Activity (Mus musculus [14]): 24.8 c.p.m. min-1 mg-1
O=C1CCCC/C1=C/CCCc1cnc(S)nc1O	87%	89%	–
CC(=O)OCCCCc1cnc(S)nc1O	90%	94%	–
CCOC(=O)c1ccc(/C=C(\C)c2ccc3c(c2)CCCC3)cc1	81%	97%	–
C/C(=C\c1ccc(C(=O)OCCCCc2cnc(S)nc2O)cc1)c1ccc2c(c1)CCCC2	78%	103%	Activity (Mus musculus [15]): 1.8 c.p.m. min-1 mg-1; Activity (Mus musculus [16]): 4.5 c.p.m. min-1 mg-1; Activity (Mus musculus [17]): 6.1 c.p.m. min-1 mg-1; Activity (Mus musculus [18]): 3.2 c.p.m. min-1 mg-1; Activity (Mus musculus [19]): 1.7 c.p.m. min-1 mg-1; Activity (Mus musculus [20]): 10.6 c.p.m. min-1 mg-1; Activity (Mus musculus [21]): 4.4 c.p.m. min-1 mg-1; Activity (Mus musculus [22]): 1.9 c.p.m. min-1 mg-1; Activity (Mus musculus [23]): 6.6 c.p.m. min-1 mg-1; Activity (Mus musculus [24]): 9.9 c.p.m. min-1 mg-1; Activity (Mus musculus [25]): 3.7 c.p.m. min-1 mg-1; Activity (Mus musculus [26]): 1.2 c.p.m. min-1 mg-1
O=Cc1ccc(C(=O)OCCc2cnc(S)nc2O)cc1	82%	83%	–
C/C(=C\c1ccc(C(=O)OCCCCc2cnc(S)nc2O)cc1)c1ccc2c(c1)C(C)(C)CCC2(C)C	146%	84%	–
CC1=C(/C=C/C(C)=C/C=C/C(C)=C/C(=O)OCCCCc2cnc(S)nc2O)C(C)(C)CCC1	73%	–	–
C/C(=C\c1ccc(C(=O)O)cc1)c1ccc2c(c1)C(C)(C)CCC2(C)C	122%	98%	–
CC(O)Cc1cnc(S)nc1O (configuration not stated)	134%	106%	–
Oc1nc(S)ncc1CCCCBr	109%	100%	–
CCOC(=O)c1ccc(/C=C(\C)c2ccc3c(c2)C(C)(C)CCC3(C)C)cc1 [AROTINOID]	134%	98%	–
O=c1cc[nH]c(=S)[nH]1 [THIOURACIL]	97%	97%	Activity (Mus musculus [27]): 2.7 c.p.m. min-1 mg-1; Activity (Mus musculus [28]): 153.3 c.p.m. min-1 mg-1; Activity (Mus musculus [29]): 22.3 c.p.m. min-1 mg-1; Activity (Mus musculus [30]): 20.5 c.p.m. min-1 mg-1; Activity (Mus musculus [31]): 23.1 c.p.m. min-1 mg-1; Activity (Mus musculus [32]): 4.7 c.p.m. min-1 mg-1
CC1=C(/C=C/C(C)=C/C=C/C(C)=C/C(=O)O)C(C)(C)CCC1 [TRETINOIN]	11%	–	–
